Experimental findings from the array DNA melting data of Ke et al. (doi:10.1101/2024.01.08.574731) are described below.

The nature of data set [1]: folding enthalpy; higher = less favourable; fluorescence melt of hairpins on a sequencing array, two-state fit. As to conditions: sodium 0.088 M. The essentials:
(§1)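 Cy3 fluorescence of library hairpins on a sequenced MiSeq flow cell, with annealed Cy3 and quencher oligos, was imaged in 50 mM Na-HEPES pH 8.0, 25 mM NaCl in 2.5 °C steps up to 60 °C. Signals were normalised to pre-quench Cy3 and to control variants. Melting temperature and folding enthalpy came from bootstrapped two-state fits, inverse-variance combined over four replicates. Fitted temperatures were raised by 9.35 °C to match UV melts.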

Data set [2] is described as follows: melting temperature; fluorescence melt of hairpins on a sequencing array, two-state fit, raised by 9.35 °C to match UV melts. Conditions: sodium 0.088 M. The gist of the method:
as §1

As for GCCTTGCGAAAGCTAGGC ((((.((....)).)))), the folding enthalpy in data set [1] is -44.4 kcal/mol. The Tm in data set [2] worked out at 67.2 °C.

With GCCTTGGAAACAAGGC ((((((....)))))), the folding enthalpy in data set [1] is -34.6 kcal/mol. The Tm in data set [2] was found to be 67.8 °C.

As to GCCTTGGGAAACCAAAGC ((.((((....)))).)), the folding enthalpy in data set [1] is -18 kcal/mol. The Tm in data set [2] is 37.6 °C.

GCCTTGGGAAACCAAGGC (((((((....))))))): in data set [1], the folding enthalpy is -44.1 kcal/mol. For the same sequence, the Tm in data set [2] worked out at 68.8 °C.

Turning to GCCTTGGGAAACTAAGGC (((((.(....).))))), the folding enthalpy in data set [1] was -34.7 kcal/mol. In addition, in data set [2], the Tm turned out to be 50.9 °C.

As for GCCTTGGGAAACTAGGGC (((.(.(....).).))), the folding enthalpy in data set [1] was -30.1 kcal/mol. Besides, in data set [2], the Tm came out at 36.5 °C.

On to GCCTTGTCGAAAGACGGC (((..(((....)))))), for which, in data set [1], the folding enthalpy is -18 kcal/mol. In data set [2], the Tm was 47.8 °C.

As to GCCTTTCGAAAGAAGGC (((.(((....)))))), the folding enthalpy in data set [1] is -29.1 kcal/mol. In addition, the Tm in data set [2] amounted to 50.4 °C.

Regarding GCCTTTGGAAACGAAGGC (((((.(....).))))), the folding enthalpy in data set [1] was -35.4 kcal/mol. For the same sequence, the Tm in data set [2] was found to be 51.6 °C.

On to GCGAAAAGTCGC ((((....)))), for which the folding enthalpy in data set [1] is -12.1 kcal/mol. In addition, the Tm in data set [2] turned out to be 41.7 °C.

Consider GCGAAACCGAAAGGTCGC (((..(((....)))))), for which, in data set [1], the folding enthalpy is -29.9 kcal/mol. In addition, the Tm in data set [2] was determined as 54.4 °C.

Take GCGAAAGATCGC ((((....)))): the folding enthalpy in data set [1] is -12.4 kcal/mol. The Tm in data set [2] worked out at 39.9 °C.

GCGAAAGGAAACCTTCGC (((((.(....).))))): the folding enthalpy in data set [1] was -34.4 kcal/mol. The Tm in data set [2] worked out at 48.8 °C.

GCGAACACGAAAGTGCGC (((..(((....)))))): the folding enthalpy in data set [1] is -21.2 kcal/mol. Besides, in data set [2], the Tm is 51 °C.

Turning to GCGAACCATCGC ((((....)))), the folding enthalpy in data set [1] is -18.7 kcal/mol. In addition, in data set [2], the Tm worked out at 47.7 °C.

As for GCGAACCGAAAGGTACGC (((.(((....))).))), in data set [1], the folding enthalpy was -45.7 kcal/mol. Besides, in data set [2], the Tm is 64.3 °C.

Consider GCGAACCGAAAGGTCCGC (((.(((....))).))), for which the folding enthalpy in data set [1] was -44.5 kcal/mol. Besides, the Tm in data set [2] is 62.8 °C.

With GCGAACGAAAGTTCCCGC ((((((....)))..))), the folding enthalpy in data set [1] is -16.3 kcal/mol. For the same sequence, the Tm in data set [2] amounted to 36.7 °C.

Take GCGAACGGAAACGTTCAC (.(((((....))))).): in data set [1], the folding enthalpy was -14.4 kcal/mol. Besides, the Tm in data set [2] was found to be 46.1 °C.

Take GCGAACGGTCGC ((((....)))): the folding enthalpy in data set [1] was -30.9 kcal/mol. Also, in data set [2], the Tm was determined as 47.7 °C.

GCGAAGACTCGC ((((....)))): the folding enthalpy in data set [1] is -15.8 kcal/mol. For the same sequence, the Tm in data set [2] worked out at 44.8 °C.

Turning to GCGAAGCGAAAGCATAGC ((.(.((....)).).)), the folding enthalpy in data set [1] was -15.7 kcal/mol. For the same sequence, in data set [2], the Tm was determined as 52.5 °C.

Consider GCGAAGCGAAAGCATCGC ((((.((....)).)))), for which the folding enthalpy in data set [1] is -17.4 kcal/mol. The Tm in data set [2] came out at 61.1 °C.

On to GCGAAGCGAAAGCCCCGC (((..((....))..))), for which the folding enthalpy in data set [1] is -7.44 kcal/mol. For the same sequence, the Tm in data set [2] stood at 36.3 °C.

For the sequence GCGAAGCGAAAGCGTCGC ((((.((....)).)))), the folding enthalpy in data set [1] is -21.3 kcal/mol. Moreover, in data set [2], the Tm came to 68.7 °C.

Consider GCGAAGCGAAAGCTAGGC ((..(((....)))..)), for which the folding enthalpy in data set [1] was -5.32 kcal/mol. The Tm in data set [2] turned out to be 40.9 °C.

As to GCGAAGCGAAAGCTCAGC ((..(((....)))..)), the folding enthalpy in data set [1] is -7.68 kcal/mol. In data set [2], the Tm came to 41.1 °C.

For GCGAAGCGAAAGCTCGC (((.(((....)))))), the folding enthalpy in data set [1] was -24.3 kcal/mol. Further, the Tm in data set [2] came to 67.1 °C.

Consider GCGAAGCGAAAGCTGTGC ((..(((....)))..)), for which the folding enthalpy in data set [1] was -8.75 kcal/mol. Also, the Tm in data set [2] was determined as 46.5 °C.

On to GCGAAGGATCGC ((((....)))), for which, in data set [1], the folding enthalpy is -9.71 kcal/mol. Also, in data set [2], the Tm is 59.7 °C.

Consider GCGAAGGGAAACCTTTGC ((.((((....)))).)), for which, in data set [1], the folding enthalpy is -34.6 kcal/mol. Also, in data set [2], the Tm worked out at 49.8 °C.

As for GCGAAGGTTCGC ((((....)))), the folding enthalpy in data set [1] is -20.8 kcal/mol. The Tm in data set [2] came out at 50.4 °C.

As to GCGAAGTTCGC ((((...)))), in data set [1], the folding enthalpy was -17 kcal/mol. The Tm in data set [2] was found to be 46.4 °C.

Consider GCGAATACTCGC ((((....)))), for which the folding enthalpy in data set [1] is -22.1 kcal/mol. In addition, the Tm in data set [2] was determined as 46.2 °C.

For GCGAATCTCGC ((((...)))), the folding enthalpy in data set [1] was -19.7 kcal/mol. Further, in data set [2], the Tm amounted to 47.4 °C.

For the sequence GCGAATGCTCGC ((((....)))), the folding enthalpy in data set [1] was -11.5 kcal/mol. The Tm in data set [2] amounted to 57.7 °C.

On to GCGAATGGAAACATTTGC ((.((((....)))).)), for which the folding enthalpy in data set [1] is -33.6 kcal/mol. Further, the Tm in data set [2] was 49.5 °C.

In the case of GCGAATTCGAAAGAACGC (((..(((....)))))), the folding enthalpy in data set [1] is -20.4 kcal/mol. Besides, in data set [2], the Tm turned out to be 40.5 °C.

GCGACAGGAAACCGTCGC (((((.(....).))))): the folding enthalpy in data set [1] is -43.4 kcal/mol. The Tm in data set [2] is 58.8 °C.

GCGACAGGAAACTACCGC (((..((....))..))): in data set [1], the folding enthalpy was -20.5 kcal/mol. Further, in data set [2], the Tm amounted to 31.6 °C.

As for GCGACAGGAAACTATCGC ((((.((....)).)))), the folding enthalpy in data set [1] was -31.9 kcal/mol. Besides, in data set [2], the Tm stood at 43.7 °C.

On to GCGACATGTCGC ((((....)))), for which the folding enthalpy in data set [1] was -37 kcal/mol. For the same sequence, the Tm in data set [2] came to 63.8 °C.

GCGACCACGAAAGTGCGC (((..(((....)))))): the folding enthalpy in data set [1] is -20.9 kcal/mol. Moreover, the Tm in data set [2] was found to be 48.5 °C.

With GCGACCCCGAAAGGGCGC (((..(((....)))))), the folding enthalpy in data set [1] is -29.1 kcal/mol. For the same sequence, the Tm in data set [2] came out at 67.7 °C.

Regarding GCGACCCCTCGC ((((....)))), the folding enthalpy in data set [1] was -23.4 kcal/mol. For the same sequence, in data set [2], the Tm is 50.1 °C.

As to GCGACCCTCGC ((((...)))), in data set [1], the folding enthalpy was -20.7 kcal/mol. For the same sequence, the Tm in data set [2] came out at 49.4 °C.

Take GCGACCGAAAGGTCTCGC ((((((....)))..))): the folding enthalpy in data set [1] is -14.6 kcal/mol. Further, the Tm in data set [2] was found to be 50.2 °C.

Take GCGACCGGAAACGACCGC (((..((....))..))): in data set [1], the folding enthalpy was -27.4 kcal/mol. The Tm in data set [2] amounted to 41.8 °C.

As to GCGACCGGAAACGATCGC ((((.((....)).)))), the folding enthalpy in data set [1] is -38.7 kcal/mol. Moreover, the Tm in data set [2] worked out at 55 °C.

For GCGACCGGAAACGGCCAC (.(.(((....))).).), in data set [1], the folding enthalpy is -14.4 kcal/mol. Also, the Tm in data set [2] is 32.5 °C.

Turning to GCGACCGTCGC ((((...)))), the folding enthalpy in data set [1] is -26.8 kcal/mol. For the same sequence, the Tm in data set [2] is 45.5 °C.

Consider GCGACCTATCGC ((((....)))), for which the folding enthalpy in data set [1] was -28.4 kcal/mol. In addition, the Tm in data set [2] is 49.3 °C.

With GCGACGCGAAAGCAGCGC (((..((....))..))), the folding enthalpy in data set [1] is -30.3 kcal/mol. Besides, in data set [2], the Tm stood at 65.7 °C.

Turning to GCGACGCGAAAGCCTCGC ((((.((....)).)))), the folding enthalpy in data set [1] is -33.3 kcal/mol. In data set [2], the Tm was determined as 60.4 °C.

Regarding GCGACGCGAAAGCCTGGC ((.(.((....)).).)), the folding enthalpy in data set [1] was -5.89 kcal/mol. Moreover, the Tm in data set [2] was 28.1 °C.

For the sequence GCGACGCGAAAGCGAGGC ((..(((....)))..)), the folding enthalpy in data set [1] is -12.8 kcal/mol. In data set [2], the Tm was found to be 54.6 °C.

Regarding GCGACGCGAAAGCTCCGC (((..((....))..))), in data set [1], the folding enthalpy is -20.2 kcal/mol. For the same sequence, the Tm in data set [2] stood at 50.6 °C.
